From ChEMBL document CHEMBL3044720, “Phytotoxic Eremophilanes from Ligularia macrophylla” (J Agric Food Chem, 2007) come the findings set out here.

Active and inactive are the calls of the source. The rule behind the calls is not given here.

For experiment [1], the system named is Coptotermes formosanus. Put plainly: Antitermite activity against greater than third-instar stage of Coptotermes formosanus workers/1 soldier in compound-pretreated filter paper assessed as mortality at 0.5% at 26 degC after 13 days (reference value: 3.8 +/-4.8%). The class given is functional. The gist of the method:
(§1)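 Test material in acetone (100 µL) was blotted onto 2.5 cm filter paper discs, dried several hours, then moistened with 100 µL water. Each dish held 20 workers (third instar or greater) and two soldiers. Dishes were kept at ca. 100% RH and 26 °C, with water-only controls. Four replicates came from different colonies. Mortality was scored daily for 3 weeks, reported as mean and SD, and compared by ANOVA with Fisher LSD (P < 0.05).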

The subject of experiment [2] is Coptotermes formosanus. Put plainly: Antitermite activity against greater than third-instar stage of Coptotermes formosanus workers/1 soldier in compound-pretreated filter paper assessed as mortality at 0.5% at 26 degC after 6 days (reference value: 2.5 +/-5%). The class given is functional. In a few lines:
as §1

Experiment [3] deals with Coptotermes formosanus. Description: Antitermite activity against greater than third-instar stage of Coptotermes formosanus workers/1 soldier in compound-pretreated filter paper assessed as mortality at 0.5% at 26 degC after 1 day (reference value: 0%). The experiment is classed as functional. In a few lines:
as §1

In experiment [4] the test system is Colletotrichum gloeosporioides. Put plainly: Antifungal activity against Colletotrichum gloeosporioides assessed as growth inhibition at 10 ug after 4-5 days by direct bioautography. The experiment is classed as functional, organism-based. In a few lines: (§2)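 Direct TLC bioautography against strawberry-anthracnose Colletotrichum isolates grown on PDA at 24 ± 2 °C under a 12 h photoperiod. Conidia were harvested from 7–10-day cultures and filtered. Developed plates carrying 10 µg/spot were sprayed with 10^5 spores/mL and held in a moisture chamber for 4 days at 26 °C with a 12 h photoperiod. Zone diameters were measured 4–5 days after treatment.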

For another experiment, the system named is Colletotrichum fragariae. Description: Antifungal activity against Colletotrichum fragariae assessed as growth inhibition at 10 ug after 4-5 days by direct bioautography. The class given is functional, organism-based. In a few lines:
as §2

A further experiment relates to Colletotrichum acutatum. Put plainly: Antifungal activity against Colletotrichum acutatum assessed as diameter of growth inhibitory zone at 10 ug after 4-5 days by direct bioautography. The class given is functional. The gist of the method:
as §2

In experiment [5] the test system is Lactuca sativa. Put plainly: Phytotoxic activity against Lactuca sativa (lettuce) seeds assessed as inhibition of germination at 1 uM at 26 degC measured 7 days post-drug dose. The experiment is classed as functional, organism-based. In a few lines:
(§3)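 Each well held 5 mg lettuce or 10 mg bentgrass seed plus 250 µL of compound in water with 3% acetone final; acetone/water controls were included. Sealed plates were kept at 26 °C under continuous light (173 µmol/m²/s). Germination was rated visually on a 0–5 scale (0 = no effect, 5 = no germination/growth) against controls, after 7 days for lettuce and 12 days for bentgrass.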

Experiment [6] deals with Lactuca sativa. Description: Phytotoxic activity against Lactuca sativa (lettuce) seeds assessed as inhibition of germination at 1000 uM at 26 degC measured 7 days post-drug dose. The experiment is classed as functional, organism-based. In a few lines: as §3
The subject of experiment [7] is Lactuca sativa. Put plainly: Phytotoxic activity against Lactuca sativa (lettuce) seeds assessed as inhibition of germination at 100 uM at 26 degC measured 7 days post-drug dose. The experiment is classed as functional, organism-based. In a few lines:
as §3

Experiment [8] concerns Lactuca sativa. Put plainly: Phytotoxic activity against Lactuca sativa (lettuce) seeds assessed as inhibition of germination at 10 uM at 26 degC measured 7 days post-drug dose. The class given is functional, organism-based. The gist of the method: as §3
Experiment [9] concerns Agrostis stolonifera. Description: Phytotoxic activity against Agrostis stolonifera seeds assessed as inhibition of germination at 1 uM at 26 degC measured 12 days post-drug dose. The experiment is classed as functional, organism-based. In a few lines: as §3
Experiment [10] relates to Agrostis stolonifera. Put plainly: Phytotoxic activity against Agrostis stolonifera seeds assessed as inhibition of germination at 1000 uM at 26 degC measured 12 days post-drug dose. The class given is functional, organism-based. In a few lines:
as §3

Experiment [11] has as its system Agrostis stolonifera. Put plainly: Phytotoxic activity against Agrostis stolonifera seeds assessed as inhibition of germination at 100 uM at 26 degC measured 12 days post-drug dose. The experiment is classed as functional, organism-based. In a few lines: as §3
Experiment [12] has as its system Agrostis stolonifera. Description: Phytotoxic activity against Agrostis stolonifera seeds assessed as inhibition of germination at 10 uM at 26 degC measured 12 days post-drug dose. The experiment is classed as functional, organism-based. In a few lines: as §3
Experiment [13] has as its system Coptotermes formosanus. Put plainly: Antitermite activity against greater than third-instar stage of Coptotermes formosanus workers/1 soldier in compound-pretreated filter paper assessed as filter paper consumption at 0.5% at 26 degC after 21 days (reference value: 41.4 +/-5.6 mg). The experiment is classed as functional.
Experiment [14] deals with Coptotermes formosanus. Put plainly: Antitermite activity against greater than third-instar stage of Coptotermes formosanus workers/1 soldier in compound-pretreated filter paper assessed as mortality at 0.5% at 26 degC after 21 days (reference value: 3.8 +/-4.8%). The experiment is classed as functional. In a few lines: as §1
Experiment [15] deals with Lemna aequinoctialis. Description: Phytotoxic activity against three-frond Lemna paucicostata colonies assessed as growth inhibition at 100 uM after 4 days. The experiment is classed as functional, organism-based. In a few lines:
(§4)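 Hoagland medium at pH 5.5 was filter-sterilized, with compound added in acetone or EtOH (1% final); tested range 100 to 0.1 µM. Two three-frond colonies from 4–5-day-old stock cultures were placed per well. Total frond area was imaged on days 0–4, and % increase was taken relative to day 0. IC50 came from a four-parameter logistic fit in R drc.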

Experiment [16] concerns Cucumis sativus. Description: Inhibition of photosynthetic electron transport rate in Cucumis sativa Straight Eight (cucumber) cotyledons assessed as chlorophyll fluorescence at 100 uM at 22 degC measured at 2 to 24 hr post-drug treatment under constant light by fluorometer analysis. The class given is functional, organism-based. The gist of the method: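 8 mm cotyledon discs were cut from 6-day-old cucumber 'Straight Eight'. Variable chlorophyll fluorescence was read with a pulse-modulated fluorometer before treatment, then at 2, 4, 8 and 24 h. Discs sat in 1 mL 0.1% Tween 20 with 100 µM compound, 0.1% acetone solvent control or 10 µM atrazine, at 22 °C under continuous light; triplicate.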

The subject of experiment [17] is Cucumis sativus. Description: Induction of cell membrane integrity disruption in Cucumis sativus (cucumber) cotyledons assessed as electrolyte leakage at 25 degC by conductivity meter analysis. The experiment is classed as functional. In a few lines:
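Twenty-five 4 mm cucumber cotyledon discs (~50 mg fresh weight) were bathed in 5 mL of 2% sucrose, 1 mM MES pH 6.5, with 1% (v/v) acetone final in controls and treatments. Incubation was at 25 °C in darkness. Leakage into the bathing medium was followed over time by conductivity; six replicates per treatment.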

Experiment [18] concerns Allium cepa. Description: Inhibition of mitotic cell division in Allium cepa cv. Evergreen (onion) root tips assessed as cell count at telophase stage of cell cycle at 100 to 300 uM at 24 degC. The class given is functional, organism-based.
Experiment [19] has as its system Allium cepa. Put plainly: Inhibition of mitotic cell division in Allium cepa cv. Evergreen (onion) root tips assessed as cell count at anaphase stage of cell cycle at 100 to 300 uM at 24 degC. The experiment is classed as functional, organism-based.
Experiment [20] concerns Allium cepa. Description: Inhibition of mitotic cell division in Allium cepa cv. Evergreen (onion) root tips assessed as cell count at metaphase stage of cell cycle at 100 to 300 uM at 24 degC. The class given is functional, organism-based.
Experiment [21] deals with Allium cepa. Description: Inhibition of mitotic cell division in Allium cepa cv. Evergreen (onion) root tips assessed as cell count at prophase stage of cell cycle at 100 to 300 uM at 24 degC. The class given is functional, organism-based.
For experiment [22], the system named is Lemna aequinoctialis. Put plainly: Phytotoxic activity against three-frond Lemna paucicostata colonies assessed as growth inhibition after 4 days. The class given is functional, organism-based. The following applies: 96 h. In a few lines: as §4
Experiment [23] has as its system Cucumis sativus. Put plainly: Inhibition of photosynthetic electron transport rate in Cucumis sativa Straight Eight (cucumber) cotyledons assessed as chlorophyll fluorescence at 10 uM at 22 degC measured at 2 to 24 hr post-drug treatment under constant light by fluorometer analysis. The experiment is classed as functional, organism-based. In a few lines: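 Cotyledon discs (8 mm) were cut from 6-day-old plants. Induced variable chlorophyll fluorescence was read on a pulse-modulated fluorometer before each disc was placed in 1 mL of 0.1% Tween 20, with or without treatment; the solvent control was 0.1% acetone. Discs were kept at 22 °C under continuous light and read again at 2, 4, 8 and 24 h. Each treatment was run in triplicate.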

Turning to `CC/C=C\C/C=C\C/C=C\CCCCCCCC(=O)O` [LINOLENIC ACID], the mortality in the experiment on Coptotermes formosanus [1] was 5%; in the experiment on Coptotermes formosanus [2] it was 0%; in the experiment with Coptotermes formosanus [3], 0%; with Coptotermes formosanus [14], 6.3%. In addition, the “growth inhibition (GI)” value (in [4]; with Colletotrichum fragariae) was “inactive” each time. Moreover, the Activity with Colletotrichum acutatum amounted to 2.9 mm; in the experiment on Coptotermes formosanus [13], 44.2 mg. For the same molecule, the inhibition result in the experiment with Lactuca sativa [5], with Lactuca sativa [6], in the experiment on Lactuca sativa [7], in the experiment on Lactuca sativa [8], in the experiment on Agrostis stolonifera [9] and in the experiment with Agrostis stolonifera [10] was “inactive” each time. Moreover, the inhibition result in the experiment with Agrostis stolonifera [11] and in the experiment on Agrostis stolonifera [12] was “inactive” each time.
Take `CCCCC/C=C\C/C=C\CCCCCCCC(=O)O` [LINOLEIC ACID]: the mortality in the experiment with Coptotermes formosanus [1] was determined as 5%; with Coptotermes formosanus [2], 3.8%; with Coptotermes formosanus [3], 2.5%; in the experiment with Coptotermes formosanus [14], 6.3%. Besides, the “growth inhibition (GI)” value (in [4]; with Colletotrichum fragariae) was “inactive” each time. For the same molecule, the results for the Activity in the experiment on Colletotrichum acutatum and with Coptotermes formosanus [13] were 2.9 mm and 44.6 mg, respectively. The inhibition result in the experiment on Lactuca sativa [5], in the experiment with Lactuca sativa [6], in the experiment with Lactuca sativa [7], with Lactuca sativa [8], in the experiment with Agrostis stolonifera [9] and in the experiment with Agrostis stolonifera [11] was “inactive” throughout. Besides, the inhibition entry in the experiment on Agrostis stolonifera [12] is “inactive”.
`C=C1COC(=O)[C@@]12C[C@H]1CC[C@@H](OC(=O)/C(C)=C\C)[C@H](C)C1(C)C2` (single isomer, unassigned): the mortality with Coptotermes formosanus [1] is 2.5%; in the experiment on Coptotermes formosanus [2] it was 2.5%; in the experiment with Coptotermes formosanus [3] it was 0%; in the experiment with Coptotermes formosanus [14], 2.5%. The “growth inhibition (GI)” value with Lemna aequinoctialis [15] was “inactive”. In addition, the inhibition result in the experiment with Lactuca sativa [5], with Lactuca sativa [7], with Lactuca sativa [8], in the experiment on Agrostis stolonifera [9], in the experiment with Agrostis stolonifera [11] and in the experiment with Agrostis stolonifera [12] was “inactive” in each case. In addition, the Activity in the experiment on Coptotermes formosanus [13] is given as 40 mg.
In the case of `C/C=C(/C)C(=O)O[C@@H]1c2c(C)coc2C[C@@]2(O)CCC[C@H](C)[C@@]12C`, the mortality was found to be 16.3% with Coptotermes formosanus [1], 3.8% with Coptotermes formosanus [2], 1.3% with Coptotermes formosanus [3] and 18.8% in the experiment on Coptotermes formosanus [14]. Also, the inhibition result in the experiment on Cucumis sativus [16] was “Active”. Further, in the experiment on Cucumis sativus [17], the outcome was inactive. For the same molecule, the inhibition entry in the experiment on Allium cepa [18], in the experiment with Allium cepa [19], in the experiment with Allium cepa [20], in the experiment with Allium cepa [21], in the experiment with Lactuca sativa [5] and with Lactuca sativa [7] was “inactive” throughout. For the same molecule, the inhibition entry with Lactuca sativa [8], in the experiment with Agrostis stolonifera [9] and in the experiment with Agrostis stolonifera [12] was “inactive” in each case. Also, the half-maximal inhibitory concentration (IC50) in the experiment with Lemna aequinoctialis [22] came out at 2.94 µM. The Activity in the experiment with Coptotermes formosanus [13] worked out at 16.5 mg.
On to `CC1=C2C3OC(=O)[C@H]4CCC[C@H](C[C@@H]2OC1=O)[C@]34C` (single isomer, unassigned), for which the “growth inhibition (GI)” value in the experiment with Lemna aequinoctialis [15] is “inactive”. The inhibition result in the experiment with Lactuca sativa [5], with Lactuca sativa [7], in the experiment on Lactuca sativa [8], in the experiment with Agrostis stolonifera [9], with Agrostis stolonifera [11] and in the experiment with Agrostis stolonifera [12] was “inactive” throughout. Besides, the inhibition result in the experiment on Agrostis stolonifera [10] was “Active”.
In the case of `CCNc1nc(Cl)nc(NC(C)C)n1`, in the experiment with Cucumis sativus [23], the inhibition entry was “inactive”.
With `Cc1coc2c1[C@@H]1OC(=O)[C@H]3CCC[C@H](C2)[C@@]31C`, the mortality with Coptotermes formosanus [1] turned out to be 3.8%; with Coptotermes formosanus [2], 1.3%; in the experiment on Coptotermes formosanus [3], 1.3%; in the experiment on Coptotermes formosanus [14] it was 8.8%. Besides, the inhibition result in the experiment on Cucumis sativus [16], with Allium cepa [18], in the experiment on Allium cepa [19], in the experiment on Allium cepa [20], in the experiment on Allium cepa [21] and with Lactuca sativa [5] was “inactive” each time. Moreover, the inhibition result in the experiment with Lactuca sativa [6], with Lactuca sativa [7], with Lactuca sativa [8] and in the experiment with Agrostis stolonifera [9] was “inactive” throughout. The outcome in the experiment with Cucumis sativus [17] was inactive. Also, the “growth inhibition (GI)” value with Lemna aequinoctialis [15] was “inactive”. Further, in the experiment on Coptotermes formosanus [13], the Activity stood at 43.1 mg.
